For test [1], the target named is T1, NAD-dependent protein deacetylase sirtuin-2 (Homo sapiens, UniProt Q8IXJ6).
T1 sequence (Q8IXJ6 whole entry): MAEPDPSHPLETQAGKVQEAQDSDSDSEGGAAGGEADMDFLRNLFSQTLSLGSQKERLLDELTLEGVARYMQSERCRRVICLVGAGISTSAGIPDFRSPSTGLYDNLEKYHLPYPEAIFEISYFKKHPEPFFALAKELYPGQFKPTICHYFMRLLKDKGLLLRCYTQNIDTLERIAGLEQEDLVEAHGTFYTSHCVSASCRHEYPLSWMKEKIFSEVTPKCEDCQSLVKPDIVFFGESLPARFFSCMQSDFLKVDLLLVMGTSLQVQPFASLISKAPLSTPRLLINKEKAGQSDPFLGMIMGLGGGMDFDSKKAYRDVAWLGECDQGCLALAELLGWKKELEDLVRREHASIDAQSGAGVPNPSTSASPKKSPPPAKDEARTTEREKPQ
Nature of the test: Inhibition of N-terminal his6-tagged human SIRT2 (25 to 389 amino acids) using ZMAL as substrate after 4 hrs by fluorescence-based microplate reader method.

In test [2] the target is T2, NAD-dependent protein deacetylase sirtuin-1 (Homo sapiens) (UniProt Q96EB6).
T2 sequence (whole entry): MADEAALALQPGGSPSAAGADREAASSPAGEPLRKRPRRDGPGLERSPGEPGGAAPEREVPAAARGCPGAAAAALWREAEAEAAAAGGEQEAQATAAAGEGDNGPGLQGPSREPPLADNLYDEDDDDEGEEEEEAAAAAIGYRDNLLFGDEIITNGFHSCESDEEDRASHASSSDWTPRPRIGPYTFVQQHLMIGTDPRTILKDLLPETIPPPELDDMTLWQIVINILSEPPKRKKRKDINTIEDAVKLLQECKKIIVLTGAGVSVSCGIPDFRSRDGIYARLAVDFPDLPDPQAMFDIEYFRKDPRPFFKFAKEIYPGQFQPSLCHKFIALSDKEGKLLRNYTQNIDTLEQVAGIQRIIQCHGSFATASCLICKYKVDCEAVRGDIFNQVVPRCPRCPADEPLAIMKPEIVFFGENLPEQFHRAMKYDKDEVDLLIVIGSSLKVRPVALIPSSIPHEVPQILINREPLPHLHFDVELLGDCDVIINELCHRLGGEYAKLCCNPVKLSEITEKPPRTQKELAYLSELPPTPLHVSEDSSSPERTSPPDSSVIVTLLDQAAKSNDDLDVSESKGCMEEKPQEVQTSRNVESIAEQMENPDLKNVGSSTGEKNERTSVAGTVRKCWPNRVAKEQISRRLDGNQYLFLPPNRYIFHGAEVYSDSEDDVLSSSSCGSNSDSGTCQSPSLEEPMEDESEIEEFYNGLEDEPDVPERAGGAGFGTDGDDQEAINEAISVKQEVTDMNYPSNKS
The test is described as follows: Inhibition of GST-tagged human SIRT1 (133 to 747 amino acids) using ZMAL as substrate at 200 uM after 4 hrs by fluorescence-based microplate reader method.

Test [3] addresses T3, NAD-dependent protein deacetylase sirtuin-2 (Homo sapiens) (UniProt Q8IXJ6).
T3 sequence (whole entry): T1 sequence (Q8IXJ6 whole entry)
The test is described as follows: Inhibition of SIRT2 in human HeLa cells assessed as tubulin hyperacetylation at 10 uM after 1 hr by DAPI staining-based immunofluorescence microscopy relative to control. The class given is cell-based. In outline: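 HeLa cells, 0.5 x 10^4 per 12 mm coverslip, were plated overnight, then exposed for 1 h to 10 µM compound added from 10 mM DMSO stocks, with DMSO vehicle controls. The microtubule network was immunostained for acetylation and nuclei were counterstained with DAPI, followed by immunofluorescence microscopy.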

Test [4] deals with T3, NAD-dependent protein deacetylase sirtuin-2 (Homo sapiens). The test is described as follows: Inhibition of SIRT2 in human HeLa cells assessed as tubulin acetylation at 10 uM after 1 hr by Western blotting method. Type of test: cell-based. In outline: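 HeLa cells grown in high-glucose DMEM with 10% FCS and kanamycin at 37 °C, 5% CO2. 1.5 x 10^4 cells per well were plated overnight, then exposed to compound for 1 h from 10 mM DMSO stocks, with DMSO vehicle controls. Cells were lysed in reducing sample buffer and run on SDS-PAGE/PVDF. Blots were probed for acetyl-α-tubulin Lys40 (6-11B-1) and then GAPDH. Values were normalized to the mean control on the same blot.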

Test [5] has the same target. Nature of the test: Inhibition of N-terminal his6-tagged human SIRT2 (25 to 389 amino acids) using ZMAL as substrate at 50 uM after 4 hrs by fluorescence-based microplate reader method. In outline: (§1)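 Fluorogenic deacetylation assay: hSirt1 133-747 or hSirt2 25-389 in 50 mM Tris, 137 mM NaCl, 2.7 mM KCl, pH 8.0, with NAD+ 500 µM and ZMAL (Cbz-Lys(acetyl)-AMC) 10,5 µM final, inhibitor in DMSO (5% v/v final). Control conversion kept near 15-30%. 4 h at 37 °C, then trypsin/nicotinamide stop for 20 min at 37 °C. Fluorescence read at 390/460 nm. % inhibition taken against no-inhibitor controls. At least duplicates.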

Test [6] has as its target T4, NAD-dependent protein deacetylase sirtuin-1 (Homo sapiens, UniProt Q96EB6).
T4 sequence (Q96EB6 whole entry): T2 sequence (whole entry)
Nature of the test: Inhibition of human SIRT1 by fluorometric assay. In outline:
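Fluorescence-based homogeneous assay with ZMAL (Cbz-Lys(acetyl)-AMC) substrate at 10,5 µM final and NAD+ at 500 µM final, in Tris/NaCl/KCl buffer pH 8.0 with 5% (v/v) DMSO final. Incubated 4 h at 37 °C, then stopped with trypsin/nicotinamide for 20 min at 37 °C. Read at ex 390/em 460 nm against no-inhibitor controls, at least duplicates.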

The target of test [7] is T4, NAD-dependent protein deacetylase sirtuin-1. The test is described as follows: Inhibition of human SIRT1 using RHKK(Ac)-AMC as substrate preincubated for 10 mins followed by substrate addition by fluorescence assay.
Test [8] has as its target T1, NAD-dependent protein deacetylase sirtuin-2. The test is described as follows: Inhibition of human SIRT2 using RHKK(Ac)-AMC as substrate preincubated for 10 mins followed by substrate addition by fluorescence assay.
Test [9] has as its target T4, NAD-dependent protein deacetylase sirtuin-1. The test is described as follows: Inhibition of GST-tagged human SIRT1 (133 to 747 amino acids) using ZMAL as substrate after 4 hrs by fluorescence-based microplate reader method.
Test [10] has as its target T1, NAD-dependent protein deacetylase sirtuin-2. The test is described as follows: Inhibition of human SIRT2.
The target in test [11] is T3, NAD-dependent protein deacetylase sirtuin-2 (Homo sapiens). The test is described as follows: Inhibition of N-terminal his6-tagged human SIRT2 (25 to 389 amino acids) using ZMAL as substrate at 500 uM after 4 hrs by fluorescence-based microplate reader method. In outline:
as §1

Test [12] shares this target. The test is described as follows: Inhibition of N-terminal his6-tagged human SIRT2 (25 to 389 amino acids) using ZMAL as substrate at 10 uM after 4 hrs by fluorescence-based microplate reader method. In outline: as §1
Test [13] has the same target. The test is described as follows: Inhibition of N-terminal his6-tagged human SIRT2 (25 to 389 amino acids) using ZMAL as substrate at 250 uM after 4 hrs by fluorescence-based microplate reader method. In outline: as §1

pIC50: −log10 of the molar value. Where a name gives a salt, the structure may show the parent alone. Activity calls are given as the source filed them. The calls are words filed in the database; no cut-off is given here. Where a SMILES comes first, the peptide text is derived from it. Bridges are numbered along the chain shown (N, C = ends). The star is where a group is joined. Tfa = O=C(C(F)(F)F)*

Turning to `Cc1cc(C)nc(SCC(=O)Nc2ncc(Cc3cccc4ccc(Cl)cc34)s2)n1`, the pIC50 in test [1] was 6.74. In test [2], this compound came in with an inhibition of 29%. The inhibition entry in test [3] and in test [4] was “Active” each time.

As to `Cc1cc(C)nc(SCC(=O)Nc2nnc(Cc3ccccc3)s2)n1`, the inhibition in test [2] is less than 10%; in [5], 18%.

Turning to `N#C/C(=C/c1ccc(-c2cc(Cl)ccc2Cl)o1)C(=O)Nc1cccc2ncccc12`, the pIC50 in test [6] was less than 4.40.

Take `COc1ccc2ccccc2c1Cn1cnc2sc3c(c2c1=O)CCC(NCc1cccnc1)C3` (stereo not given): the values for the pIC50 in [7] and in [8] were less than 4.00 and 5.84, respectively.

Turning to `CCc1cc(CC)nc(SC(C)C(=O)Nc2ncc(Cc3ccc(OC)cc3)s2)n1` (racemic), the inhibition in [2] was 18%; in test [5], 40%.

Take `COc1ccc(Cc2cnc(NC(=O)/C=C/c3ccco3)s2)cc1`: the results for the inhibition in test [2] and in [5] were 28% and 18%, respectively.

Regarding `O=C(CSc1nc(-c2ccccc2)cc(-c2ccccc2)n1)Nc1ncc(Cc2ccc(Cl)cc2)s1`, the inhibition amounted to 11% in test [2] and 46% in test [5].

Consider `Cc1cc(C)nc(SCC(N)=O)n1`, for which the inhibition in [2] and in [5] was less than 10% throughout.

Regarding `CCc1cc(CC)nc(SCC(=O)Nc2ncc(Cc3cccc(C)c3)s2)n1`, the inhibition in test [2] and in test [5] was less than 10% in each case.

Consider `COc1ccc(Cc2cnc(NC(=O)CSc3nc(C)cc(C)n3)s2)cc1`, for which the values for the inhibition in test [2] and in test [5] were less than 10% and 48%, respectively.

Turning to `Cc1cc(C)nc(SCC(=O)Nc2ncc(Cc3cccc4ccccc34)s2)n1`, in test [2], the inhibition was less than 10%. The compound also showed a pIC50 in test [9] of less than 4.30.

Compound `CC(C)[C@@H]1NC(=O)[C@H](Cc2c[nH]cn2)NC(=O)[C@H](Cc2ccc(O)cc2)NC(=O)[C@H]([C@@H](C)O)NC(=O)[C@H](Cc2c[nH]cn2)NC(=O)[C@H](Cc2ccc(O)cc2)NC(=O)CSC[C@@H](C(N)=O)NC(=O)[C@H](Cc2ccc(O)cc2)NC(=O)[C@H](Cc2ccc(O)cc2)NC(=O)[C@H](CC(N)=O)NC(=O)[C@H]([C@@H](C)O)NC(=O)[C@H](CCCNC(=N)N)NC(=O)[C@H](CCCNC(=N)N)NC(=O)[C@H](CCCCNC(=O)C(F)(F)F)NC1=O` ({CH2CO}-YHTYHVK(Tfa)RRTNYYC-NH2; thioether N-14) had a pIC50 in [10] of 9.00.

As for `Cc1cc(C)nc(SCC(=O)Nc2ncc(Cc3ccccc3C)s2)n1`, the inhibition stood at 14% in test [2] and 52% in test [5].

`O=C(CSc1ccc(Cl)cc1)Nc1ncc(Cc2cccc3ccccc23)s1`: the inhibition in test [2] and in [5] was less than 10% in each case.

As to `Cc1cc(C)nc(SCC(=O)Nc2nnc(-c3ccccc3)s2)n1`, the inhibition in test [2] was less than 10%; in test [5], 20%.

For the compound `CC(=O)Nc1ncc(Cc2cccc3ccccc23)s1`, the inhibition in [11] is 84%; in [2] it was less than 10%; in test [5], less than 10%.

`CCc1cc(CC)nc(SCC(=O)Nc2ncc(Cc3ccc(OC)cc3)s2)n1`: the inhibition was 17% in [2] and 48% in [5].

As for `CCc1cc(CC)nc(SCC(=O)Nc2ncc(Cc3ccc(Cl)cc3)s2)n1`, the inhibition stood at 18% in test [2] and 38% in test [5].

In the case of `Cc1cc(C)nc(SCC(=O)Nc2nnc(C)s2)n1`, the inhibition in test [2] and in test [5] was less than 10% throughout.

Turning to `Cc1ccccc1Cc1cnc(NC(=O)CSc2ncccn2)s1`, the inhibition in [2] was 11%; in test [5] it was less than 10%.

With `CCc1cc(CC)nc(SCC(=O)Nc2ncc(Cc3ccc(-c4ccccc4)cc3)s2)n1`, the figures for the inhibition in test [2] and in test [5] were 10% and 31%, respectively.

As for `Cc1cc(O)nc(SCC(=O)Nc2ncc(Cc3cccc4ccccc34)s2)n1`, the inhibition is less than 10% in test [2] and 35% in test [5].

With `CCCCCC(=O)Nc1ncc(Cc2cccc3ccccc23)s1`, the inhibition in test [11] is 77%; in test [2], less than 10%; in [5], 48%; in [12], less than 10%.

As for `CC(=O)Nc1ncc(C)s1`, the inhibition in [2] and in [5] was less than 10% in each case.

In the case of `Cc1cc(C)nc(SCC(=O)Nc2nc(-c3ccc4ccccc4c3)cs2)n1`, the inhibition in test [2] was 23%; in test [5], 35%.

`Cc1cc(C)nc(SCC(=O)Nc2nnc(C(F)(F)F)s2)n1` had a pIC50 in [1] of 3.30. Besides, the inhibition in test [2] came to 12%.

As for `CCC(Sc1nc(C)cc(C)n1)C(=O)Nc1ncc(Cc2cccc3ccc(Cl)cc23)s1` (racemic), in test [1], the pIC50 was 6.49. The same compound gave an inhibition in test [2] of less than 10%.

In turn, `Cc1ccnc(SCC(=O)Nc2ncc(Cc3cccc4ccccc34)s2)n1` had a negative logarithm of the IC50 (pIC50) in test [1] of 5.84. Moreover, in test [2], the inhibition is less than 10%.

Consider `Cc1cc(C)nc(SCC(=O)Nc2ncc(C)s2)n1`, for which the inhibition in [2] is less than 10%; in [13] it was 24%.

In turn, `Cc1cc(C)nc(SCC(=O)Nc2ncc(Cc3cccc4cc(Cl)ccc34)s2)n1` gave a pIC50 in [1] of 6.32. This compound had an inhibition in [2] of 20%.

In the case of `Nc1cc(N)nc(SCC(=O)Nc2ncc(Cc3cccc4ccccc34)s2)n1`, the figures for the inhibition in test [2] and in test [5] were less than 10% and 25%, respectively.

Regarding `CC(Sc1ncccn1)C(=O)Nc1ncc(Cc2cccc3ccccc23)s1` (racemic), in test [1], the pIC50 was 5.72. In [2], this compound showed an inhibition of 21%.

In test [1], `Cc1cc(C)nc(SCC(=O)Nc2nnc(Cc3ccc(Br)cc3)s2)n1` had a pIC50 of 3.78. Also, in test [2], the inhibition was less than 10%.

The compound `O=C(CSc1nnc(-c2ccccc2)c(-c2ccccc2)n1)Nc1nnc(-c2ccccc2)s1` gave a pIC50 in test [1] of 4.70. Moreover, the inhibition in test [2] is less than 10%.

`Nc1ccccc1SCC(=O)Nc1ncc(Cc2cccc3ccccc23)s1`: the inhibition in [2] is less than 10%; in [5], 36%.

In turn, `Cc1cc(C)cc(SCC(=O)Nc2ncc(Cc3cccc4ccccc34)s2)c1` had a pIC50 in test [1] of 3.68. The compound further came in with an inhibition in [2] of 16%.

Values taken from ChEMBL document CHEMBL3769317, “Aminothiazoles as Potent and Selective Sirt2 Inhibitors: A Structure-Activity Relationship Study” (J Med Chem, 2016).
